The record followed here is ChEMBL document CHEMBL4513216, “Probing the Open Global Health Chemical Diversity Library for Multistage-Active Starting Points for Next-Generation Antimalarials” (ACS Infect Dis, 2020).

The data set can be described thus: Toxicity liver stage against HepG2, at 10uM. The data set is classed as cell-based. The arrangement: test concentration 10 uM, cell line HepG2-A16-CD81EGFP. As to conditions: human, HepG2-A16-CD81EGFP cells; read-out: INHIBITION
Summed up:
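Uninfected HepG2-A16-CD81EGFP cells, 3 × 10^3 per well, 1536-well, plated on prespotted compound at 10 μM final, parasite-free screening media added to match infected plates; puromycin 10 μM positive, DMSO 0.5% negative; run in parallel with 48 h PbLuc assay at 37 °C, 5% CO2; viability by CellTiter-Glo luminescence, normalized to controls.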
As to `COc1cc(OC)c(C2SCC(=O)Nc3n[nH]cc32)cc1OC` (configuration not stated), the cytotoxicity at 10 µM is -6.08%. In the case of `COc1ccc(Cn2cc(C(C)O)nn2)cc1` (configuration not stated), the cytotoxicity at 10 µM was 16.9%. Under `Cc1cncc(C2CCCN(C(=O)c3cn(C)nc3C)C2)n1` (configuration not stated) stands -7.91%; under `CCOc1cccc(CNc2ccccc2C(=O)OC)c1O`, 6.69%; under `CCn1ccnc1CN1CCC(Oc2ccccc2F)(C(=O)O)CC1`, 6.84%. The value for `CO[C@@H]1CCN(Cc2nccn2C)[C@H]1Cc1cccnc1` was -71.5%. Under `O=C(NCCC1CN(Cc2c[nH]cn2)CCO1)Nc1ccccc1` (configuration not stated) stands -1.92%. With `O=C(Nc1cccnc1)NC(CCCO)c1ccccc1` (configuration not stated), the cytotoxicity at 10 µM is -4.4%. Under `CCn1c(C2CCCN(Cc3cc(F)ccc3OC)C2)nn(C)c1=O` (configuration not stated) stands -4.12%; under `Cc1ncc(-c2ccnc(N3CCCCC3)n2)c(=O)[nH]1`, 7.53%; under `CC1CCc2nc(O)c(C(=O)NCCCN3CCN(C)CC3)cc2C1` (configuration not stated), -11.6%. Under `COCCN1CCCC(O)(CN2CCN(c3ncccc3C)CC2)C1=O` (configuration not stated) stands -10.3%; under `CN1CCN(Cc2ccccc2Oc2cncc(C(N)=O)n2)CC1`, -4.89%. Under `COC(C)c1cccc(NCc2cccc(O)c2)c1` (configuration not stated) stands -0.334%; under `O=C(CCc1nc2cccnc2[nH]1)NCc1ccncc1`, 3.72%; under `CC(C)c1cc(CN(C)C(=O)CN2CCCCC2=O)no1`, 8.01%. Regarding `COC1CCN(S(=O)(=O)N2CCCC2c2ccco2)CC1` (configuration not stated), the cytotoxicity at 10 µM was found to be 11%. With `O=C(CCCNc1ncccn1)N1CCCC(n2cccn2)C1` (configuration not stated), the cytotoxicity at 10 µM was 7.34%. Consider `CC(C)N1CCC2(CC1)C[C@@H](O)[C@H](c1ccccc1)NC2=O`, for which the cytotoxicity at 10 µM was -16.7%. As to `CC(C)c1cc(CNC(=O)Nc2cc(F)cc(N3CCCC3)c2)on1`, the cytotoxicity at 10 µM was determined as 1.57%. Under `CC(C)(C)c1nc(CN2CCCC2CCc2ccccc2)no1` (configuration not stated) stands -5.95%; under `NC(=O)N1CCCN(CC(=O)NCCc2c(F)cccc2F)CC1`, -5.15%. Under `O=C(Nc1ccc2c(c1)OCO2)N1CCCC1c1ccco1` (configuration not stated) stands -2.11%. Take `CN(C)CC1CN(c2cnc3ccccc3n2)CCO1` (configuration not stated): the cytotoxicity at 10 µM is -9.93%. As to `COC(=O)CCN(C)Cc1cc(Br)cs1`, the cytotoxicity at 10 µM came out at 0.311%. The value for `COc1cc(C)sc1C(=O)N1CC(c2cccnc2)C1` was -8.97%.

As to `CNC(=O)c1ccc(CNCc2ccc(SC)c(OC)c2)cc1`, the cytotoxicity at 10 µM was determined as 0.838%. With `CN(C)C[C@@H]1CN(C(=O)c2cc(-c3ccccc3)n[nH]2)C[C@@H]1CO`, the cytotoxicity at 10 µM is -19.9%.

For `N#CC1COCCN1S(=O)(=O)c1ccc2c(c1)CCC2` (configuration not stated), the cytotoxicity at 10 µM came to 4.53%. Under `CC(C)c1ccc(NC(=O)Cn2cc(I)cn2)cc1` stands 2.77%. In the case of `Cc1cccnc1NC(=O)CC1(Cn2cnnn2)CCCCC1`, the cytotoxicity at 10 µM is -5.62%. Under `c1ccc(CO[C@@H]2CC[C@H]3[C@H]2OCCN3Cc2ccsc2)nc1` stands -4.69%; under `Fc1cc(CCNc2ccc3nccn3n2)c2c(c1)COCO2`, 17.2%.

As for `COc1cccc(-n2cc(-c3ccnc(NC(CO)C(C)C)n3)cn2)c1` (configuration not stated), the cytotoxicity at 10 µM was found to be 2.74%. The value for `O=C(c1ccccn1)N1CCC2(CC1)COC(COCC1CCCC1)C2` (configuration not stated) was -1.18%; that for `CCCn1cc(Cl)c(C(=O)N2C[C@@H](O)[C@H](NC(C)=O)C2)n1` was -0.255%.

Consider `Cc1ccnc(C2CN(c3ncccn3)C2)n1`, for which the cytotoxicity at 10 µM was 2.55%. Under `COc1c(C2CCCN2C(=O)c2ccc(O)nc2)c(C)nn1C` (configuration not stated) stands 2.63%; under `Cc1cc(C)n(C2CN(Cc3ccccn3)C2)n1`, -3.67%; under `Cn1nc(CN2CCCN(C3CCCC3)CC2)c2c(Cl)cccc21`, 11%. Consider `CC(C)OCCC(=O)NS(=O)(=O)N1CCOc2ccccc21`, for which the cytotoxicity at 10 µM is -0.955%. Under `COc1cc(CNCC(O)c2ccc(F)c(F)c2)cc2c1OCO2` (configuration not stated) stands -8.28%; under `CN(C)c1cc(C(=O)N2CCCC2)ccn1`, -4.1%. Under `Cc1cn(CC(=O)N(C)Cc2cccc3ncccc23)c(=O)[nH]c1=O` stands 14.2%; under `COc1ccc2c(C)nc(N3C[C@@H](C)O[C@@H](C)C3)nc2c1`, 6.77%; under `COCCNc1nc(-c2ccc(S(=O)(=O)N3CCCCCC3)cc2)cs1`, -32.7%. For the compound `O=C(NC[C@H]1OC[C@@H](NCc2ccc(F)cc2)[C@@H]1O)N1CCOCC1`, the cytotoxicity at 10 µM worked out at 1.17%. The value for `CN1CC[C@H](c2nnc(Cc3c[nH]c4ccccc34)o2)C1` was 4.84%; that for `CCCn1nnnc1COC(=O)C1Cc2cc(Cl)ccc2O1` (configuration not stated) was -5.68%; that for `Cc1nsc(N2CCCN(c3nc(C4CC4)ns3)CC2)n1` was -11.5%. The value for `CC(=O)N(CCC(=O)NC1(C#N)CCC1)Cc1ccccc1` was 12.6%; that for `CN(C)C(=O)CN1CCC2(COCc3cnc(-c4ccccc4)nc32)C1` (configuration not stated) was -96.7%. Regarding `CNCc1cc(F)ccc1Oc1ccc(F)cc1F`, the cytotoxicity at 10 µM is -11%. The value for `Cn1cnc2c1C(COCC1CC1)CN(C(=O)c1ccsc1)C2` (configuration not stated) was 4.73%; that for `CNCC[C@H]1CC(C)(C)Oc2ccc(C)cc21` was 0.526%. Under `CCCc1ccc(CN2CCN(c3ncccn3)[C@@H]3CS(=O)(=O)C[C@@H]32)o1` stands 1.66%; under `Cc1occc1CN(C)Cc1nc2c(cnn2C)c(=O)[nH]1`, 2.11%. The value for `COc1ccc(OCCN(C)S(=O)(=O)c2cnn(C)c2)cc1` was -2.82%; that for `COCCN(C)C[C@@H]1CN(C(=O)c2ccc(OC)c(F)c2)C[C@@H]1CO` was 2.87%. Turning to `Cc1cccc(-c2c[nH]c(C3CCCN3)n2)c1` (configuration not stated), the cytotoxicity at 10 µM is -11.4%.

Consider `C=C(C)CN1CCC(NC(=O)NCCc2ccc(N(C)C)cc2)CC1`, for which the cytotoxicity at 10 µM was determined as 2.2%. Under `CN(Cc1cccc(O)c1)C(=O)Nc1cccnc1N1CCCC1` stands -0.565%; under `COc1ccccc1C(=O)N1CCCC1c1nncn1CC(C)C` (configuration not stated), -2.96%; under `CC(C)C(NC(=O)c1ccccc1F)C(=O)Nc1cnn(C)c1` (configuration not stated), -7.58%. The value for `CN(C)C[C@H]1C[C@@H]2CN(Cc3ccoc3)C[C@@H]2O1` was 4.85%.

On to `Cc1nn(C)c(N(C)C)c1CNC1CCOc2c(F)cccc21` (configuration not stated), for which the cytotoxicity at 10 µM was -13.9%. The value for `CCOCc1nccc(-c2ccc(OCC)c(C(=O)O)c2)n1` was 2.55%; that for `CN(Cc1cccc(F)c1)C(=O)CN1CCCC1CCc1ccccc1` (configuration not stated) was -12%; that for `COc1cc2c(cc1CNC(Cc1cccs1)c1nccs1)OCCO2` (configuration not stated) was -1.6%. Under `Cc1c(C(=O)N[C@@H]2CC[C@@H](N3CCCC3)[C@@H]2O)[nH]c2ccc(F)cc12` stands -1.85%; under `Cc1ccc(C(=O)N2CCCC(Cn3cc(C(C)(C)N)nn3)C2)s1` (configuration not stated), -19.1%. Under `CCn1c(C)nnc1SCCn1cc(-c2nccs2)nn1` stands 2.91%.
